Most compounds without a hit are left out; they make up all but 2.3% or so of the library.
SKKanGAS inh – S. pyogenes SKKanGAS growth inhibitors in kanamycin, primary screen, streptokinase expression inhibitor project, SKKanGAS strain, BacTiter-Glo luminescence; inhibition, % at 7.5 µM; AID 1662, 2009; 1.3% of 300,000 active; 6 h;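 active = mean replicate score, as percent of positive control median, at least 50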;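 also: strain carries kanamycin resistance gene driven by streptokinase promoter and grows in 40 µg/ml kanamycin; loss of luminescence reflects streptokinase promoter inhibition or plain growth inhibition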
ASAP1 GAP inh – inhibitors of human ASAP1 ArfGAP activity, primary screen, biochemical, fluorescence polarization. Arf-GAP with SH3 domain, ANK repeat and PH domain-containing protein 1 (Homo sapiens), …. ASAP1-stimulated ARF1 GTP hydrolysis, GDP FP detection. inhibition, % at 16.5 µM. 0.19% of 360,000 active. AID 624377, 2012; in the data active = inhibition above about 25%
HGIII-sPLA2 inh – human group III sPLA2 inhibitors, primary screen, biochemical, QFRET, BODIPY PC-A2 liposome substrate; QFRET BODIPY PC-A2 liposome hydrolysis, fluorescence; inhibition, % at 12.2 µM; AID 743126, 2013; 0.56% of 370,000 active;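 active = inhibition above mean plus 3 SD of compounds lying within the high and low control bounds, cut at about 19% in these data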
Target sequence (Q9NZ20 whole entry, looked up): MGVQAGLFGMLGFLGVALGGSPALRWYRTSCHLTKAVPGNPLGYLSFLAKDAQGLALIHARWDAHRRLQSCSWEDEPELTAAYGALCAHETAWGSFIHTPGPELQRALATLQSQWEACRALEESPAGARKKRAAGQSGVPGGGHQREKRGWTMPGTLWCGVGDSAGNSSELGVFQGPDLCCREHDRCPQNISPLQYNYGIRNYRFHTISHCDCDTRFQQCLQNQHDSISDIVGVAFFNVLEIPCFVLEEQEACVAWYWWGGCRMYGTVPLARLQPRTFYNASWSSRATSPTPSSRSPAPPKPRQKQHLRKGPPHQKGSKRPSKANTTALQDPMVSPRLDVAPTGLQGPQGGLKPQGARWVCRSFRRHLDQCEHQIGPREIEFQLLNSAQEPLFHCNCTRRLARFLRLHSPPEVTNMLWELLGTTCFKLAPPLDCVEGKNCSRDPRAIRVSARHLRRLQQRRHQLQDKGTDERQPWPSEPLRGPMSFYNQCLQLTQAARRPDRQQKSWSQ
Calb FLC – C. albicans growth inhibition with fluconazole, primary screen, CaCi-2 strain, Alamar Blue fluorescence. C. albicans CaCi-2 (fluconazole-resistant clinical isolate) + fluconazole, 48 h. growth inhibition, % (no concentration beside the values). 0.57% of 300,000 active. AID 1979, 2009;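 active = growth inhibition above about 58% in most replicates, limit read from the data, passing the limit was not always enough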;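 also: all wells also contain fluconazole at 8 µg/ml as a sub-toxic cotreatment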
ARFGAP1 inh – inhibitors of rat ARFGAP1 GAP activity, primary screen, biochemical, fluorescence polarization, GDP tracer; ADP-ribosylation factor GTPase-activating protein 1 (Rattus norvegicus), Q62848; Arfgap1-stimulated ARF1 GTP hydrolysis, GDP FP detection; inhibition, % at 16.5 µM; 0.26% of 360,000 active; AID 651572, 2012;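 active = inhibition above a per-plate limit, mean inhibition of low control wells plus 3 SD, cut at about 25% in these data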
Target sequence (Q62848 1-136 limits assumed): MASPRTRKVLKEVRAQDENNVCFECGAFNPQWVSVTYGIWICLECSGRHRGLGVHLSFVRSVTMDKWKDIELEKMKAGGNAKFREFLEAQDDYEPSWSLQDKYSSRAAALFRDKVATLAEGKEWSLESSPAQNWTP
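System: truncated rat Arfgap1 GAP domain / Medium: HEPES-based buffer, pH 7.5 / Also added: N-terminally truncated human ARF1-GTP substrate / Incubation: enzyme reaction 120 min at 25 °C after 20 min preincubation / Measured by: FP of antibody-bound GDP Alexa 633 tracer, ex 620/em 688 nm / Replicates: singlicate, each compound tested once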
sPLA2 confirm – human group III sPLA2 inhibitors, confirmation, biochemical, QFRET, triplicate; AID 743280, 2014; 34% of 2,000 active; recombinant hGIII-sPLA2, BODIPY PC-A2 QFRET fluorescence; shares compounds with HGIII-sPLA2 inh; inhibition, % at 12.2 µM;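 active = mean inhibition across triplicates above the hit cutoff set in the earlier primary screen, cut at about 19% in these data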
535nm interf – 535nm fluorescence optical interference, confirmation, artefact control for HGIII-sPLA2 inhibitor project, biochemical, QFRET; shares compounds with HGIII-sPLA2 inh; BODIPY FL product fluorescence interference; inhibition, % at 12.2 µM; 8.5% of 2,000 active;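 active = average inhibition above the solvent-only control mean plus 3 SD, cut at about 6% in these data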
BODIPY interf DR – 535nm fluorescence optical interference, dose response, artefact control for HGIII-sPLA2 inhibitor project, biochemical, QFRET. shares compounds with HGIII-sPLA2 inh. BODIPY FL product fluorescence interference, cell-free. IC50, µM. 240 tested, under 10 active;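 active = IC50 at or below 10 µM; inactive = IC50 above 10 µM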
A number is an active result; i = inactive; ? = inconclusive; nt = not tested or not shown; ! = not active in a repeat.

SMILES	SKKanGAS inh	ASAP1 GAP inh	HGIII-sPLA2 inh	Calb FLC	ARFGAP1 inh	sPLA2 confirm	535nm interf	others
COC(=O)[C@]1(C)CN(C(=O)OC(C)(C)C)C2=C1C(=O)C[C@](C)(C(=O)OC(C)(C)C)C2	nt	nt	i	nt	nt	nt	nt
O=C(CN(Cc1cccs1)S(=O)(=O)c1ccc(S(=O)(=O)N2CCCCC2)cc1)Nc1ccccc1	i	i	21	i	i	i	i
N#Cc1c(-c2ccc(Br)cc2)cc(-c2cccnc2)nc1N	i	i	i	?	i	nt	nt
C#CCN1CC(N(C)CCCO)CS1(=O)=O (stereo unspecified)	nt	nt	i	nt	nt	nt	nt
CC(C)NC(=O)C(=O)Nc1ccc2c(c1)N(S(=O)(=O)c1cccs1)CCC2	i	i	i	i	i	nt	nt
O=C(COCc1ccccc1)NC1CCCCN(Cc2cccc(Cl)c2)C1=O (stereo unspecified)	nt	nt	i	nt	nt	nt	nt
Cc1ccccc1S(=O)(=O)N(C)C[C@H]1OCc2cnnn2CCCC(=O)N([C@H](C)CO)C[C@@H]1C	nt	i	i	nt	i	nt	nt
CCSc1nsc(NC(=O)Nc2ccccc2F)n1	i	i	i	i	i	nt	nt
CCc1ccc(NC(=O)NNC(=O)c2cc3ccccc3cc2O)cc1	i	i	27	?	i	i	i
Cc1ccc2c(c1)c1c3n2CCN(C(=O)CN2CCN(C)CC2)C3CCC1 (stereo unspecified)	i	i	i	i	i	nt	nt
O=C(CSc1nc2ccccc2nc1N1CCCC1)N1CCN(c2cccc(C(F)(F)F)c2)CC1	nt	nt	i	nt	nt	nt	nt
CNc1nc(C)nc(-n2nc(C)cc2C)n1	i	i	i	i	i	nt	nt
Cc1ccc2nc(-c3ccc(CN4CCC(c5nc6ccccc6[nH]5)CC4)cc3)c(-c3ccccc3)nc2c1	nt	i	i	nt	i	nt	nt
COc1cc(NC(=O)c2ccccc2)c(C)cc1NC(=O)CSc1nnc(-c2ccco2)n1Cc1ccco1	nt	nt	i	nt	nt	nt	nt
COc1cc(OC)cc(C(=O)N2CCCc3ccccc32)c1	i	i	20	i	i	i	i
O=C(CSc1nnc(-c2ccccn2)n1-c1ccc(Cl)cc1)Nc1ccc2c(c1)OCCO2	nt	nt	i	nt	nt	nt	nt
COC(=O)C1=C(C)N(Cc2ccccc2C(F)(F)F)C(=NCc2ccccc2)NC1c1ccc(F)cc1 (stereo unspecified)	nt	i	i	nt	i	nt	nt
O=C(c1ccccc1[N+](=O)[O-])N1N=C(c2ccccc2)CC1(O)C(F)(F)F (stereo unspecified)	i	i	i	i	i	nt	nt
COc1ccc(-c2oc3c4c(cc(OC)c3c(=O)c2CC=C(C)C)OC(C)(C)C=C4)c(OC)c1	i	nt	nt	i	nt	nt	nt
CC(C)(C)NC(=S)NNC(=O)c1ccccc1Cl	i	i	21.8	i	i	23.1	i
CCc1cc2c(-c3ccccc3)cc(=O)oc2cc1OC(C)C(=O)O (stereo unspecified)	i	i	i	i	i	nt	nt
COc1ccc(OC)c(NC(=O)CCCN2C(=S)NC(C)(C)CC2C)c1 (stereo unspecified)	i	i	i	i	i	nt	nt
Cc1ccc(-c2nnc(Nc3ccc(CC(N)=O)cc3)c3ccccc23)cc1S(N)(=O)=O	i	i	i	i	i	nt	nt
O=C(Nc1nc(-c2ccccn2)cs1)c1ccc(-c2ccccc2F)o1	nt	i	21	nt	i	24	i
CCc1ccc(C(=O)NCc2ccc(Cl)cc2)cc1	i	i	20.5	i	i	i	i
SMILES	SKKanGAS inh	ASAP1 GAP inh	HGIII-sPLA2 inh	Calb FLC	ARFGAP1 inh	sPLA2 confirm	535nm interf	others
CC(=O)Oc1ccc(Cl)cc1/C=C/c1ccc2ccccc2n1	i	i	i	i	i	nt	nt
COc1cccc(N=Nc2ccc(O)c3ncccc23)c1	79	i	25	101	i	51	14
O=C(NC(=S)NC1CCC(O)CC1)c1ccco1 (stereo unspecified)	nt	i	19.7	nt	i	i	i
O=[N+]([O-])c1ccc(N2N=C(c3ccco3)CC2c2ccccc2)cc1 (stereo unspecified)	i	i	23	i	i	20	9.3
C(#CC1=CCCCC1)CNCC1CC1	nt	nt	i	nt	nt	nt	nt
CN(Cc1ccccc1)C(=O)OCc1cn(Cc2ccc(C(F)(F)F)cc2)nn1	nt	nt	i	nt	nt	nt	nt
O=C(NC(=S)Nc1ccccc1N1CCCC1)c1ccc([N+](=O)[O-])cc1	i	i	31	i	i	34	i	BODIPY interf DR=i
COc1cc(N=c2ssnc2Cl)c(OC)cc1Cl	i	i	22.8!	i	i	33.3	i	BODIPY interf DR=i
CCCOc1ccc(C(=O)NNC(=S)NC(=O)c2ccco2)cc1	104.2	i	30.5	78.3	i	34.0	i	BODIPY interf DR=i
CC1CCC2(CCC(=O)N2CCCOC(=O)Nc2cccc(C(F)(F)F)c2)CC1 (stereo unspecified)	nt	nt	i	nt	nt	nt	nt
CC(C)CCNC(=S)Nc1ccccc1F	i	i	20	i	i	i	i
COC(=O)c1cc(C(=O)Nc2nc3ccccc3[nH]2)cc([N+](=O)[O-])c1	63.0	i	29.0	i	i	i	7.0
CC1(C)N=C(N)N=C(N)N1c1cc(Cl)ccc1Cl	nt	i	i	nt	i	nt	nt
CC(=O)c1cc(CN2C(=O)CCC2=O)cs1	i	i	20.3	?	i	i	i
CCC(=O)NC(=S)Nc1ccc(OC)cc1OC	i	i	21	i	i	i	i
Cc1ccc(-c2nc3ncccn3c2NC(=O)c2ccccc2)cc1	nt	nt	i	nt	nt	nt	nt
N#Cc1c(C(F)(F)F)cc(-c2ccco2)nc1SCc1ccccn1	i	i	20	i	i	i	i
CC1CCCCN1C(=S)NCCc1ccccc1 (stereo unspecified)	i	i	22	i	i	i	i

Screening data from PubChem.
